Test results reported in paper PMC3921099 (Neurochemical research, 2013).
Blank lines part the entries; values can stand above or below the compound they belong to.

How the values were obtained:
α1β3 receptors [1] = target: T1, α1β3 receptors (Rattus norvegicus, UniProt P62813+P63079); test: Two electrode voltage clamp in Xenopus oocytes, modulation of GABA EC3 current; assay type: cell-based
How it was run: (§1)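 Rat α and β3 cRNAs (capped, polyadenylated) injected at 1:1 into Xenopus oocytes, 2.5–4 ng per oocyte, at least 24 h at 18 °C, then defolliculated. Two-electrode voltage clamp at −60 mV, room temperature, in Xenopus Ringer (pH 7.4). GABA titrated to 3–7 % of each oocyte's maximum (EC3). Test compound (0.1 % DMSO final) pre-applied 30 s, then co-applied with GABA until peak. Washout up to 15 min between applications. Responses are % of the GABA control. Mean ± SEM from ≥3 oocytes, ≥2 batches.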

α1β3γ2 receptors [2] = target: T2, α1β3γ2 receptors (Rattus norvegicus, UniProt P62813+P63079); test: Two electrode voltage clamp in Xenopus oocytes, modulation of GABA EC3 current; assay type: cell-based; settings: GABA alone
α1β3δ receptors = α1β3δ receptors (Rattus norvegicus, UniProt P62813+P63079); test: Two electrode voltage clamp in Xenopus oocytes, modulation of GABA current; assay type: cell-based; settings: for stimulation of GABA EC3: 10 μM concentration
Sequence of α1β3δ receptors (P62813 28-455): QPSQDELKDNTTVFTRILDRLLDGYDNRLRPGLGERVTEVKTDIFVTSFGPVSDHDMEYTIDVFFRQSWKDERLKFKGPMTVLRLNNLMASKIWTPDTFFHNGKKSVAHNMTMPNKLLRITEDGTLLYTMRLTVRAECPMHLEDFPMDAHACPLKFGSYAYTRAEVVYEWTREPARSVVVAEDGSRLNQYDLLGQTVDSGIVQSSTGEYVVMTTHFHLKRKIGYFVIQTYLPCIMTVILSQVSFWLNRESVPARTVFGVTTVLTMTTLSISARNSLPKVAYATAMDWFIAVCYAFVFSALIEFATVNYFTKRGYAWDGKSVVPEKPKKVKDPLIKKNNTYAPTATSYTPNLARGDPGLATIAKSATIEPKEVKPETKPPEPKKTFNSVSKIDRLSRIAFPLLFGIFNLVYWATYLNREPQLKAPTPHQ
Sequence of α1β3δ receptors (P63079 26-473): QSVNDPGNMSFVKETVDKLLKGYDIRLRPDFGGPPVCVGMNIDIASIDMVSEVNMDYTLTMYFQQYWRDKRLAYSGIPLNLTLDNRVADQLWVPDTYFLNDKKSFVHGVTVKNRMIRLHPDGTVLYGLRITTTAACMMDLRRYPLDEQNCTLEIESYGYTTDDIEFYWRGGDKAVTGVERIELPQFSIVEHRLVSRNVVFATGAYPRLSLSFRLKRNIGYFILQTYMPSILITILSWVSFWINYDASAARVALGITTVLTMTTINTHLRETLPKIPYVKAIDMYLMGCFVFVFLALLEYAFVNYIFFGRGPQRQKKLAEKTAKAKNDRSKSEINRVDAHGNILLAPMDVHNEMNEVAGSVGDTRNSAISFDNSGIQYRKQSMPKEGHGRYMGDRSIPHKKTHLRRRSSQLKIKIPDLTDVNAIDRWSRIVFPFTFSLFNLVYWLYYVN
Sequence of α1β3δ receptors (P18506 17-449 partner limits assumed): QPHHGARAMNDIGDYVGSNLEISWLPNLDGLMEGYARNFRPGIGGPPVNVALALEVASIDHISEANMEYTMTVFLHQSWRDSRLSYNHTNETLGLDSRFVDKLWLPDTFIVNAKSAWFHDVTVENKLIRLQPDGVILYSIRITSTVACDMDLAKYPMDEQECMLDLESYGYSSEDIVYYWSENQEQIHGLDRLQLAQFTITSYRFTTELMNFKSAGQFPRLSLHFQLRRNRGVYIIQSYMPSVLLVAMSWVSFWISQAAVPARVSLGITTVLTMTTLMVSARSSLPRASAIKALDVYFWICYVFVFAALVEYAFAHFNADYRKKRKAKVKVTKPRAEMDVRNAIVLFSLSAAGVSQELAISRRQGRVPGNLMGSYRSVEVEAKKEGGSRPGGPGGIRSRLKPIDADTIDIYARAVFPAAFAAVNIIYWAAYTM
How it was run: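 α1β3δ receptors from rat cRNAs injected at 3:1:5 into Xenopus oocytes, expressed ≥24 h. Two-electrode clamp at −60 mV, room temperature. GABA concentration–response curves (including 1 μM and 1 mM GABA) recorded with and without 10 μM test compound, currents normalised to maximum evoked current. Hill fits. Curves with and without modulator compared by paired Student's t test, P<0.05, n = 4.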

α4β3δ receptors = α4β3δ receptors (Rattus norvegicus, UniProt P28471+P63079); test: Two electrode voltage clamp in Xenopus oocytes, modulation of GABA EC3 current; assay type: cell-based
How it was run: (§2)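 Oocytes injected with rat α, β and δ cRNAs (3:1:5, 2.5–4 ng total) and held ≥24 h at 18 °C before collagenase defolliculation. Voltage clamped at −60 mV, room temperature, perfused 6 ml/min with Ringer (pH 7.4). GABA EC3 (3–7 % of individual maximum) co-applied with test compound after 30 s pre-application, 0.1 % DMSO final. Concentration–response fit with Hill equation, bottom fixed at 100 %. Mean ± SEM, ≥3 oocytes, ≥2 batches.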

α6β3δ receptors = α6β3δ receptors (Rattus norvegicus, UniProt P30191+P63079); test: as above; assay type: cell-based; settings: 10 μM concentration
Sequence of α6β3δ receptors (P30191 20-453): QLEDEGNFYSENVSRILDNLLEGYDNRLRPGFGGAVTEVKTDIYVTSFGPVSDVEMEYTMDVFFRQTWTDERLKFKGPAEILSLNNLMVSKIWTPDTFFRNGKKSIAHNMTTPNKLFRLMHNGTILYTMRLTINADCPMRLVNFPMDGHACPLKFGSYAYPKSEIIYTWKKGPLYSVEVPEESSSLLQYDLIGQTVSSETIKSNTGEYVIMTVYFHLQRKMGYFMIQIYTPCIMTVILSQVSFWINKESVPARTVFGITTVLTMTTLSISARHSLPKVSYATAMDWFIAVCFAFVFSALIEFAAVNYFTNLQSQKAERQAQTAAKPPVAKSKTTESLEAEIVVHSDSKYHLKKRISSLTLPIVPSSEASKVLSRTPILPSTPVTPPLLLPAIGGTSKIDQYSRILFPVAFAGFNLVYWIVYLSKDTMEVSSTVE
Sequence of α6β3δ receptors (P63079 26-473): as the sequence (P63079 26-473) above
Sequence of α6β3δ receptors (P18506 17-449 partner limits assumed): as the sequence (P18506 17-449 partner limits assumed) above
How it was run: as §2

α1β3γ2 receptors [3] = target: T2, α1β3γ2 receptors; settings: 10 μM concentration; cited from earlier work
α4β3γ2 receptors [4] = target: T3, α4β3γ2 receptors (Rattus norvegicus, UniProt P28471+P63079); settings: cited from earlier work
α6β3γ2 receptors [5] = target: T4, α6β3γ2 receptors (Rattus norvegicus, UniProt P30191+P63079); settings: 10 μM concentration; cited from earlier work
α1S204Cβ3Q64C receptors = α1S204Cβ3Q64C receptors (Rattus norvegicus, UniProt P62813+P63079, Q89C/S231C); test: Two electrode voltage clamp, steric hindrance; assay type: cell-based
How it was run: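 Oocytes expressing rat α1S204C with β3Q64C (1:1 cRNA) were defolliculated, then immersed 3 min in freshly made 2 mM MTSEA-biotin in Ringer containing GABA EC3, washed 5 min and recorded the same day. Two-electrode clamp at −60 mV with GABA EC3 plus test compound, compared with untreated oocytes. Mean ± SEM, n = 3–4.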

α2β3 receptors = α2β3 receptors (Rattus norvegicus, UniProt P23576+P63079); test: Two electrode voltage clamp in Xenopus oocytes, modulation of GABA EC3 current; assay type: cell-based; settings: 10 μM concentration
How it was run: as §1

α3β3 receptors = α3β3 receptors (Rattus norvegicus, UniProt P20236+P63079); test: as above; assay type: cell-based; settings: 10 μM concentration
How it was run: as §1

α5β3 receptors = α5β3 receptors (Rattus norvegicus, UniProt P19969+P63079); test: as above; assay type: cell-based; settings: 10 μM
How it was run: as §1

α4β3γ2 receptors [6] = target: T3, α4β3γ2 receptors; test: Two electrode voltage clamp in Xenopus oocytes, modulation of GABA EC3 current; assay type: cell-based; settings: 10 μM concentration
How it was run: (§3)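 Rat αxβ3γ2 cRNAs injected into Xenopus oocytes at a 1:1:5 ratio, 2.5–4 ng total, incubated at least 36 h at 18 °C before defolliculation. Two-electrode clamp at −60 mV, room temperature, Ringer pH 7.4. GABA at EC3 (3–7 % of the cell's maximum current). Test compound (0.1 % DMSO) pre-applied 30 s, then co-applied with GABA to peak. Effects are % of GABA EC3 current. Mean ± SEM, ≥3 oocytes from ≥2 batches.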

α6β3γ2 receptors [7] = target: T4, α6β3γ2 receptors; test: as above; assay type: cell-based; settings: 10 μM concentration
How it was run: as §3

α1β2δ receptors = α1β2δ receptors (Rattus norvegicus, UniProt P62813+P63138); test: Two electrode voltage clamp in Xenopus oocytes, modulation of GABA EC3 current; assay type: cell-based
Sequence of α1β2δ receptors (P62813 28-455): as the sequence (P62813 28-455) above
Sequence of α1β2δ receptors (P63138 25-474 limits assumed): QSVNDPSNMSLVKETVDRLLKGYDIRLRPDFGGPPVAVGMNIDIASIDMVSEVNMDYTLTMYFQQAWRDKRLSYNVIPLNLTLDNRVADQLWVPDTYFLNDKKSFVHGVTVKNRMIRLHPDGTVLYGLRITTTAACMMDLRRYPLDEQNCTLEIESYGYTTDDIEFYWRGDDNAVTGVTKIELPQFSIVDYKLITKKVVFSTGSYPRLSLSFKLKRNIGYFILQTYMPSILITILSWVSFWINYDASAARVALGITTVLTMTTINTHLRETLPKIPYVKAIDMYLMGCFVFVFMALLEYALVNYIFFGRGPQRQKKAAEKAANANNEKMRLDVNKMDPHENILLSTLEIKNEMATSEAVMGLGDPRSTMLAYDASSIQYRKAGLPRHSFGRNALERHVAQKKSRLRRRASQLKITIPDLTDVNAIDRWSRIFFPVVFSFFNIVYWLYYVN
Sequence of α1β2δ receptors (P18506 17-449 partner limits assumed): as the sequence (P18506 17-449 partner limits assumed) above
How it was run: as §2

α1β1δ receptors = α1β1δ receptors (Rattus norvegicus, UniProt P15431+P62813); test: as above; assay type: cell-based
How it was run: as §2

α1β3Q64Cδ receptors = α1β3Q64Cδ receptors (Rattus norvegicus, UniProt P62813+P63079, Q89C); test: Two electrode voltage clamp, steric hindrance; assay type: cell-based; settings: 10 μM
How it was run: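 α1, β3Q64C and δ cRNAs injected at 3:1:5. Defolliculated oocytes were exposed 3 min to freshly prepared 2 mM MTSEA-biotin in Ringer with GABA EC3, rinsed 5 min and used the same day. Untreated oocytes served as comparison. GABA EC3 response to 10 μM test compound measured by two-electrode clamp at −60 mV. Treated and untreated groups compared by unpaired Student's t test, P<0.05.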

α1S204Cβ3δ receptors [8] = target: α1S204Cβ3δ receptors (Rattus norvegicus, UniProt P62813+P63079, S231C); test: Two electrode voltage clamp, steric hindrance; assay type: cell-based; settings: 10 μM, without MTSEA-biotin
α1S204Cβ3δ receptors [9] = test: Two electrode voltage clamp, steric hindrance; assay type: cell-based, rat; settings: 10 μM, MTSEA-biotin treated
[10] = target: benzodiazepine binding site of α1β3γ2 receptors; settings: read-out: IC50 of [3H]Ro15-1788 binding; cited from earlier work
α1β3 receptors [11] = target: T1, α1β3 receptors; settings: 10 μM concentration; cited from earlier work
αβδ receptors = test: Two electrode voltage clamp, DS2 test for incorporation of the delta subunit; assay type: cell-based, rat; settings: 10 μM DS2 (experiments not shown)
How it was run: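 Expression of δ checked in every oocyte injected with α, β and δ cRNAs: GABA-induced current tested with addition of 10 μM DS2, under two-electrode voltage clamp at −60 mV, room temperature, in Xenopus Ringer.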

[12] = α1β3δ receptors, LAU 157 up to 30 μM (experiments not shown)

T1 sequence (P62813 28-455): as the sequence (P62813 28-455) above
T1 sequence (P63079 26-473): as the sequence (P63079 26-473) above

GABA-induced current (maximal) (α1β3 receptors [1]; GABA alone): 8 μA | GABA-induced current (maximal) (α1β3γ2 receptors [2]): 16 μA | maximal GABA-induced effect (current) (α1β3δ receptors; α1β3δ receptors, GABA alone): about 1 μA
Compound: NCCCC(=O)O [GABA, gamma-aminobutyric acid, reference compound]

stimulation of GABA EC3 (α1β3δ receptors; α1β3δ receptors): 1186 ± 89% | modulation of GABA-induced currents (α4β3δ receptors; α4β3δ receptors, concentration not given): 425 ± 26% | stimulation of GABA EC3 (α6β3δ receptors): 1152 ± 106%
Compound: COc1ccc(-n2nc3c4cc(Cl)ccc4[nH]cc-3c2=O)cc1 [PZ-II-028, 8-chloro-2-(4-methoxyphenyl)-2H-pyrazolo[4,3-c]quinolin-3(5H)-one, reference compound]
stimulation of GABA-induced currents (α1β3γ2 receptors [3]): 939 ± 64 | modulation of GABA-induced currents (α4β3γ2 receptors [4]): 226 ± 14% | stimulation of GABA-induced current (α6β3γ2 receptors [5]): 1871 ± 28%

enhancement of GABA-induced currents, up to % of GABA EC3 (α1β3 receptors [1]; concentration dependent, maximum): 1152 ± 145 % of GABA EC3 | current enhancement in the presence of MTSEA-biotin (α1S204Cβ3Q64C receptors; MTSEA-biotin treated): drastically reduced | stimulation of GABA EC3 (α2β3 receptors): 981 ± 20 % of GABA EC3 | stimulation of GABA EC3 (α3β3 receptors): 913 ± 178 % of GABA EC3 | enhancement of the GABA-induced current (α5β3 receptors): about 528 ± 103 % GABA | EC50 (α1β3δ receptors): 1000 nM | enhancement of the conductance induced by maximal GABA concentrations (α1β3δ receptors; α1β3δ receptors, 10 μM LAU 177): about 12 times | change of GABA EC50 by the modulator (α1β3δ receptors; α1β3δ receptors, 10 μM LAU 177, paired Student's t test p>0.05): no significant change | stimulation of GABA EC3 (α1β3δ receptors; α1β3δ receptors): 3285 ± 257% | GABA-induced current in the presence of LAU 177 (α1β3δ receptors; α1β3δ receptors, 1 mM GABA, 10 μM LAU 177): 13 μA | stimulation of GABA EC3 (α4β3δ receptors; α4β3δ receptors (printed δ4β3δ), 10 μM concentration): 1365 ± 117% | stimulation of GABA EC3 (α4β3γ2 receptors [6]): 981 ± 52% | stimulation of GABA EC3 (α6β3γ2 receptors [7]): 1622 ± 87% | stimulation of GABA EC3 (α6β3δ receptors): 1639 ± 244% | EC50 (α1β2δ receptors): > 10700 nM | stimulation of GABA EC3 (α1β2δ receptors; α1β2δ receptors, 10 μM concentration): 2843 ± 396% | efficacy compared to α1β2,3δ receptors (α1β1δ receptors): drastically reduced | stimulation of GABA EC3 after incubation with MTSEA biotin (α1β3Q64Cδ receptors; MTSEA-biotin treated): 1754 ± 568% | stimulation of GABA EC3 (α1β3Q64Cδ receptors; without MTSEA-biotin): 6941 ± 1268% | stimulation of GABA EC3 (α1S204Cβ3δ receptors [8]): 5278 ± 1008%
Compound: COc1ccc2[nH]cc3c(=O)n(-c4ccc(C#N)cc4)nc-3c2c1 [LAU 177, 4-(8-methoxy-3-oxo-3,5-dihydro-2H-pyrazolo[4,3-c]quinolin-2-yl)benzonitrile]
enhancement of GABA-induced currents compared with α1β3 receptors (α1S204Cβ3Q64C receptors; without MTSEA-biotin): to a similar extent with a comparable potency | stimulation of GABA EC3 after incubation with MTSEA biotin (α1S204Cβ3δ receptors [9]): 1884 ± 311% | IC50 [10]: 0.75 ± 0.81 nM | stimulation to % of GABA EC3 (α1β3 receptors [11]): 1063 ± 128 % of GABA EC3

modulation of GABA EC3 (α1β3 receptors [1]): did not significantly modulate | inhibition of the effect of 1 μM LAU 177 (α1β3 receptors [1]; increasing concentrations of LAU 157): complete inhibition | modulation of GABA EC3 (α1β3δ receptors; α1β3δ receptors): did not significantly modulate | inhibition of the effects of 1 μM DS2 (α1β3δ receptors; [12]): did not inhibit | inhibition of the effects of 3 μM tracazolate (α1β3δ receptors; [12]): did not inhibit | inhibition of the effect of 1 μM LAU 177 (α1β3δ receptors; α1β3δ receptors, increasing concentrations of LAU 157): complete inhibition | modulation of GABA EC3 (α1β2δ receptors; α1β2δ receptors): did not significantly modulate | inhibition of the effect of 1 μM LAU 177 (α1β2δ receptors; α1β2δ receptors, increasing concentrations of LAU 157): complete inhibition
Compound: O=c1c2c[nH]c3ccc(Cl)cc3c-2nn1-c1ccc([N+](=O)[O-])cc1 [LAU 157, 8-chloro-2-(4-nitrophenyl)-2H-pyrazolo[4,3-c]quinolin-3(5H)-one]

stimulation to % of GABA EC3 (α1β3δ receptors; α1β3δ receptors, 1 μM DS2 (experiments not shown)): 400 % of GABA EC3 | enhancement of GABA-induced currents (αβδ receptors): dramatically enhanced
Compound: O=C(Nc1c(-c2cccs2)nc2ccccn12)c1ccc(Cl)cc1 [DS2, 4-Chloro-N-[2-(2-thienyl)imidazo[1,-2-a]pyridin-3-yl]benzamide, reference compound]

stimulation to % of GABA EC3 (α1β3δ receptors; α1β3δ receptors, 3 μM tracazolate (experiments not shown)): 900 % of GABA EC3
Compound: CCCCNc1c(C(=O)OCC)c(C)nc2c1cnn2CC [tracazolate, 4-(butylamino)-1-ethyl-6-methyl-1H-pyrazolo[3,4-b]pyridine-5-carboxylate, reference compound]
